Source: ChEMBL document CHEMBL4014270, “Aedes aegypti Larvicidal Sesquiterpene Alkaloids from Maytenus oblongata” (J Nat Prod, 2017)

How the values were obtained:
[1] = system: MRC5; assay: Cytotoxicity against human MRC5 cells assessed as mortality at 10 ug/ml relative to control; format: cell-based
Method in brief: (§1)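 MRC5 cells (normal lung tissue from a fetus), exposed to the test material at 1 or 10 μg/mL, with mortality scored against control. The method follows a previously published cytotoxicity procedure, with docetaxel as positive control.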

[2] = system: Aedes aegypti; assay: Larvicidal activity against Aedes aegypti Paea assessed as mortality after 24 hrs by tube assay; format: functional; details: read-out: LD50 (the source's name)
Method in brief: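 Tube assay on late third- or early fourth-instar larvae of the insecticide-susceptible Paea strain, kept at 28 ± 2 °C and 80 ± 20% RH. Compound in ethanol was added at five concentrations from 1 to 10 μg/mL, 10 tubes of 5 larvae each, in distilled water, with ethanol controls.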

[3] = system: MRC5; assay: Cytotoxicity against human MRC5 cells assessed as mortality at 1 ug/ml relative to control; format: cell-based; method in brief: as §1
[4] = system: Aedes aegypti; assay: Larvicidal activity against Aedes aegypti Cayenne assessed as mortality at 50 ug/ml after 24 hrs by tube assay relative to control; format: functional
[5] = system: Aedes aegypti; assay: Larvicidal activity against Aedes aegypti Paea assessed as mortality at 50 ug/ml after 24 hrs by tube assay relative to control; format: functional

| Structure (SMILES) | mortality [1] [%] | LC50 [2] [µM] | mortality [3] [%] | mortality at 50 µg/mL [4] [%] | mortality at 50 µg/mL [5] [%] |
| --- | --- | --- | --- | --- | --- |
| CC(=O)OC[C@]12[C@H](OC(=O)c3ccccc3)[C@H](OC(=O)c3ccccc3)[C@H]3OC(=O)C(C)(O)CCc4ncccc4C(=O)OC[C@@]4(C)O[C@@]1([C@H]3C)[C@@H](OC(C)=O)[C@@H]4C(=O)[C@@H]2OC(C)=O (stereo partly drawn) | 21 | 2.7 | 18 |  |  |
| CC(=O)O[C@@]12CO[C@@H]1C[C@H](O)[C@@]1(C)C(=O)[C@H](O)C3=C(C)[C@@H](OC(=O)[C@H](O)[C@@H](NC(=O)OC(C)(C)C)c4ccccc4)C[C@@](O)([C@@H](OC(=O)c4ccccc4)[C@H]21)C3(C)C [DOCETAXEL ANHYDROUS] |  |  | 0.0005 |  |  |
| CC1(C)[C@H](C(=O)O[C@H](C#N)c2cccc(Oc3ccccc3)c2)[C@@H]1C=C(Br)Br [DELTAMETHRIN] |  |  |  | 26 | 100 |
| C[C@H]1C(=O)CC[C@@H]2[C@]1(C)CC[C@H]1[C@@]2(C)C[C@H](O)[C@@]2(C)[C@@H]3CC(C)(C)CC[C@]3(C)[C@@H](O)C[C@]12C | 48 | > 10 | 16 |  |  |
| CC(=O)OC[C@]12[C@H](OC(C)=O)[C@H](OC(C)=O)[C@H]3OC(=O)C(C)(O)CCc4ncccc4C(=O)OC[C@@]4(C)O[C@@]1([C@H]3C)[C@@H](OC(C)=O)[C@@H]4C(=O)[C@@H]2OC(C)=O (stereo partly drawn) | 38 | > 10 | 24 |  |  |
| CC(=O)OC[C@]12[C@H](OC(C)=O)[C@H](OC(=O)c3ccccc3)[C@H]3OC(=O)C(C)(O)CCc4ccncc4C(=O)OC[C@@]4(C)O[C@@]1([C@H]3C)[C@@H](OC(C)=O)[C@@H]4[C@@H](OC(C)=O)[C@@H]2OC(C)=O (stereo partly drawn) | 17 | > 10 | 15 |  |  |
| CC(=O)OC[C@]12[C@H](OC(=O)c3ccccc3)[C@H](OC(C)=O)[C@H]3OC(=O)C(C)(O)CCc4ncccc4C(=O)OC[C@@]4(C)O[C@@]1([C@H]3C)[C@@H](OC(C)=O)[C@@H]4C(=O)[C@@H]2OC(C)=O (stereo partly drawn) | 15 | 9.4 | 15 |  |  |
